The record followed here is ChEMBL document CHEMBL1131029, “Synthesis and in vitro efficacy of transferrin conjugates of the anticancer drug chlorambucil” (J Med Chem, 1998).

One data set has as its system MOLT-4. As to the kind of experiment: In vitro inhibitory activity against acute lymphoblastic leukemia (MOLT4) cell line. The data set is classed as functional, cell-based. Particulars: Homo sapiens. The method in brief:
(§1)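 MCF7 (trypsinized monolayer) or MOLT4 (suspension) cells in RPMI 1640 with 10% FCS, plated at 1.0 × 10^5 cells/mL and allowed 24 h recovery. Then 6 days continuous drug exposure, 0.15–40 µM, triplicate wells. Propidium iodide fluorescence read (ex 530/em 620) before and after freeze-kill; viable cells = FU2 − FU1; %T/C; IC50 as mean ± SD, n = 3.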

The species entered for data set [1] is Homo sapiens. Briefly: Alkylating activity of compound remaining after 48 hours of incubation with 10% human blood serum. The data set is classed as functional.
For data set [2], the species on record is Homo sapiens. As to the kind of experiment: Alkylating activity of compound remaining after 96 hours of incubation with 10% human blood serum. The data set is classed as functional.
For data set [3], the species on record is Homo sapiens. Briefly: Alkylating activity of compound remaining after 24 hours of incubation with 10% human blood serum. Type of data set: functional.
Data set [4] can be described thus: Time required to reduce the alkylating activity of 10% human blood serum from its initial value by 50%. Type of data set: ADME, Plasma.
The test system of another data set is MCF7. Briefly: In vitro inhibitory activity against mammary carcinoma (MCF-7) cell line. The data set is classed as functional, cell-based. Conditions: Homo sapiens. The method in brief:
as §1

As for `O=C(CCCc1ccc(N(CCCl)CCCl)cc1)OCCN1C(=O)C=CC1=O`, 7.8 µM corresponded to half-maximal inhibition in the data set on MOLT-4 (IC50). In addition, the Activity in the data set filed under Homo sapiens [1] worked out at 13.8%; in the data set listed under Homo sapiens [2] it was 11%; in the data set filed under Homo sapiens [3], 20.9%. The half-life in data set [4] was 3.1 h.
In the case of `O=C(CCCc1ccc(N(CCCl)CCCl)cc1)N/N=C/CN1C(=O)C=CC1=O`, the IC50 with MOLT-4 was determined as 0.35 µM; with MCF7, 6.8 µM. For the same molecule, the Activity in the data set listed under Homo sapiens [1] stood at 19.5%; in the data set filed under Homo sapiens [2] it was 15.2%; in the data set listed under Homo sapiens [3] it was 25%. The molecule also showed a half-life in data set [4] of 4 h.
For the molecule `O=C(CCCc1ccc(N(CCCl)CCCl)cc1)Oc1cccc(N2C(=O)C=CC2=O)c1`, the IC50 with MOLT-4 was determined as 15.3 µM. For the same molecule, the Activity in the data set listed under Homo sapiens [1] worked out at 15.2%; in the data set filed under Homo sapiens [2] it was 12.1%; in the data set listed under Homo sapiens [3], 22.3%. In data set [4], the half-life is 4.3 h.
In turn, `C/C(=N\NC(=O)CCCc1ccc(N(CCCl)CCCl)cc1)c1cccc(N2C(=O)C=CC2=O)c1` gave an IC50 in the data set on MOLT-4 of 3.3 µM. Further, the Activity was 13.7% in the data set filed under Homo sapiens [1], 10.9% in the data set listed under Homo sapiens [2] and 22.9% in the data set listed under Homo sapiens [3]. The same molecule showed a half-life in data set [4] of 4.5 h.
Consider `O=C(CCCc1ccc(N(CCCl)CCCl)cc1)N/N=C/c1cccc(N2C(=O)C=CC2=O)c1`, for which the IC50 came to 7.5 µM in the data set with MOLT-4 and 35.5 µM in the data set on MCF7. Also, the Activity in the data set listed under Homo sapiens [1] was 14.5%; in the data set filed under Homo sapiens [2], 13.4%; in the data set listed under Homo sapiens [3], 24.1%. In addition, the half-life in data set [4] is 5.9 h.
As for `O=C(O)CCCc1ccc(N(CCCl)CCCl)cc1` [CHLORAMBUCIL], the IC50 with MOLT-4 was 6.3 µM; in the data set on MCF7, 24.6 µM. Besides, the Activity in the data set filed under Homo sapiens [1] came out at 6.6%; in the data set listed under Homo sapiens [3], 12.2%. Moreover, the half-life in data set [4] is 4.5 h.

As usually defined, the IC50 is the point on the concentration scale where inhibition reaches its midpoint. Read a low IC50 as greater potency. In general, half-life refers to the time in which the quantity being followed falls by half. Low readings indicate fast loss, high ones slow loss.
